Broadly, the IC50 is the point on the concentration scale where inhibition reaches its midpoint.

Common to all, as to type: functional, organism-based
Assay [1] is filed under the species Rattus norvegicus. Description: Inhibitory concentration against lipid peroxidation in rat. In outline:
(§1)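 TBARS assay in rat brain homogenate (5 mg protein/mL). Compound was preincubated with homogenate 20 min at 37 °C with shaking, then peroxidation was started with 0.02 mM FeCl2 and 0.25 mM ascorbic acid for 30 min at 37 °C. The reaction was stopped with perchloric acid and centrifuged. Supernatant was reacted with 0.5% TBA at 80 °C for 1 h and A532 read against a 1,1,3,3-tetraethoxypropane standard.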

For assay [2], the species on record is Bos taurus. Description: Inhibitory concentration against bovine serum albumin glycation was determined.
The species entered for assay [3] is Rattus norvegicus. Briefly: Inhibitory concentration for lipid peroxidation in rat. In outline: as §1
The species named for assay [4] is Bos taurus. Briefly: Inhibitory concentration against bovine serum albumin glycation; Not active from 3.80 nM to 1.00 mM.

Take `CC1=C(Br)C(=O)c2ccccc2C1=O`: the results for the IC50 in assay [1] and in assay [2] were 1.1 µM and 144 µM, respectively.
Consider `COC1=C(OC)C(=O)C(C(=O)NCCc2ccccc2)=C(C)C1=O`, for which the concentration for half-maximal inhibition (IC50) in assay [3] was found to be 29.2 µM. This counts as double-digit micromolar.
Regarding `COC1=C(OC)C(=O)C(c2ccccc2)=C(C)C1=O`, the 50% inhibitory concentration (IC50) came out at 39.4 µM in assay [1] and 218 µM in assay [2].
`CC1=C(Cl)C(=O)c2ccccc2C1=O`: the results for the concentration for half-maximal inhibition (IC50) in assay [1] and in assay [2] were 1.41 µM and 199 µM, respectively.
Take `Cc1c(C)c2c(c(C)c1O)CC[C@@](C)(CCC[C@H](C)CCC[C@H](C)CCCC(C)C)O2` [ALPHA-TOCOPHEROL]: the IC50 result in assay [4] is “Not Active”.
Compound `CC1=CC(=O)c2ccccc2C1=O` [MENADIONE] returned an IC50 in assay [1] of 12.2 µM.
